Data: ChEMBL document CHEMBL4351018, “Novel phenanthridin-6(5H)-one derivatives as potent and selective BET bromodomain inhibitors: Rational design, synthesis and biological evaluation” (Eur J Med Chem, 2019)

How the values were obtained:
A549 [1] = test: Induction of apoptosis in human A549 cells assessed as late apoptotic cells at 5.0 uM incubated for 48 hrs by annexin V-FITC/PI double staining based flow cytometric analysis (reference value: 0.039%); assay type: functional
A549 [2] = test: Induction of apoptosis in human A549 cells assessed as necrotic cells at 3.0 uM incubated for 48 hrs by annexin V-FITC/PI double staining based flow cytometric analysis (reference value: 0%); assay type: functional
A549 [3] = test: Induction of apoptosis in human A549 cells incubated for 48 hrs by annexin V-FITC/PI double staining based flow cytometric analysis; assay type: functional, cell-based
[4] = Apparent clearance in Sprague-Dawley rat at 10 mg/kg, po measured for 0.083 to 24 hrs by LC-MS/MS analysis; assay type: ADME, organism-based; conditions: in vivo, read-out: CL(app) (converted)
A549 [5] = test: Induction of cell cycle arrest in human A549 cells assessed as accumulation at […] phase at 3.0 uM incubated for 48 hrs by BrdU/PI staining based flow cytometric analysis; assay type: functional
Outline: (§1)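 Subconfluent A549 cells exposed 48 h to 0.3–5.0 μM with DMSO vehicle control. Pulse-labelled with 10 μM BrdU for 30 min at 37 °C before harvest. Fixed in 70% ethanol, denatured in 2 M HCl, neutralised, then stained with fluorescein anti-BrdU antibody and propidium iodide. Analysed by flow cytometry with 488 nm excitation.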

[6] = target: Bromodomain-containing protein 3 (Homo sapiens) (UniProt Q15059); test: Binding affinity to BRD3 bromodomain 1 (unknown origin) at 20 uM by Alpha screen assay relative to control
[7] = target: Bromodomain testis-specific protein (Homo sapiens) (UniProt Q58F21); test: Binding affinity to BRDT bromodomain 2 (unknown origin) at 20 uM by Alpha screen assay relative to control
[8] = Volume of distribution at steady state in Sprague-Dawley rat at 2.5 mg/kg, iv measured for 0.083 to 24 hrs by LC-MS/MS analysis; assay type: ADME, organism-based; conditions: in vivo, read-out: Vdss
PANC-1 = test: Antiproliferative activity against human PANC1 cells incubated for 48 hrs by MTT assay; assay type: functional, cell-based; conditions: PANC-1, 48 h
Outline: (§2)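 Cells kept in DMEM or RPMI 1640 with 10% FBS at 37 °C, 5% CO2. MTT added for 4 h at 37 °C, formazan dissolved in DMSO, OD read at 570 nm. Survival % taken relative to blank and control wells. Triplicate runs; IC50 from curve fit.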

[9] = Volume of distribution at steady state in Sprague-Dawley rat at 10 mg/kg, po measured for 0.083 to 24 hrs by LC-MS/MS analysis; assay type: ADME, organism-based; conditions: in vivo
[10] = target: Bromodomain testis-specific protein (Homo sapiens) (UniProt Q58F21); test: Binding affinity to BRDT bromodomain 1 (unknown origin) at 20 uM by Alpha screen assay relative to control
[11] = MRT (0 to t) in Sprague-Dawley rat at 10 mg/kg, po measured for 0.083 to 24 hrs by LC-MS/MS analysis; assay type: ADME, organism-based; conditions: in vivo
SGC-7901 = test: Antiproliferative activity against human SGC7901 cells incubated for 48 hrs by MTT assay; assay type: functional, cell-based; conditions: SGC-7901, 48 h; outline: as §2
[12] = MRT (0 to t) in Sprague-Dawley rat at 2.5 mg/kg, iv measured for 0.083 to 24 hrs by LC-MS/MS analysis; assay type: ADME, organism-based; conditions: in vivo
A549 [13] = test: Inhibition of BET in human A549 cells assessed as downregulation of c-Myc protein expression level incubated for 48 hrs by western blot analysis; assay type: cell-based
Outline: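 A549 cells seeded at 400000 per well, grown overnight in 10% FBS medium, then given serially diluted compound for 48 h. c-Myc in lysates detected with a mouse monoclonal antibody; GAPDH used as loading control.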

[14] = target: Bromodomain-containing protein 4 (Homo sapiens, UniProt O60885); test: Binding affinity to recombinant human His-tagged BRD4 bromodomain 1 expressed in […] insect cells using biotinylated H4(1 to 21)K5/8/12/16Ac peptide as substrate at 20 uM preincubated for 30 mins followed by substrate addition and measured after 30 mins by Alpha screen assay relative to control
A549 [15] = test: Induction of apoptosis in human A549 cells assessed as late apoptotic cells at 3.0 uM incubated for 48 hrs by annexin V-FITC/PI double staining based flow cytometric analysis (reference value: 0.039%); assay type: functional
[16] = target: Bromodomain-containing protein 3 (Homo sapiens) (UniProt Q15059); test: Binding affinity to BRD3 bromodomain 2 (unknown origin) at 20 uM by Alpha screen assay relative to control
[17] = Cmax in Sprague-Dawley rat at 10 mg/kg, po measured for 0.083 to 24 hrs by LC-MS/MS analysis; assay type: ADME, organism-based; set-up: dose 10 mg/kg, route oral; conditions: in vivo
A549 [18] = test: Induction of apoptosis in human A549 cells assessed as early apoptotic cells at 3.0 uM incubated for 48 hrs by annexin V-FITC/PI double staining based flow cytometric analysis (reference value: 1.76%); assay type: functional
A549 [19] = test: Induction of cell cycle arrest in human A549 cells assessed as accumulation at […] phase at 5.0 uM incubated for 48 hrs by BrdU/PI staining based flow cytometric analysis; assay type: functional; outline: as §1
[20] = Cmax in Sprague-Dawley rat at 2.5 mg/kg, iv measured for 0.083 to 24 hrs by LC-MS/MS analysis; assay type: ADME, organism-based; set-up: dose 2.5 mg/kg, route intravenous; conditions: in vivo
[21] = target: Bromodomain-containing protein 2 (Homo sapiens) (UniProt P25440); test: Binding affinity to BRD2 bromodomain 2 (unknown origin) at 20 uM by Alpha screen assay relative to control
[22] = target: T1, Bromodomain-containing protein 9 (Homo sapiens) (UniProt Q9H8M2); test: Binding affinity to BRD9 (unknown origin) at 20 uM by Alpha screen assay relative to control
T1 sequence (whole entry): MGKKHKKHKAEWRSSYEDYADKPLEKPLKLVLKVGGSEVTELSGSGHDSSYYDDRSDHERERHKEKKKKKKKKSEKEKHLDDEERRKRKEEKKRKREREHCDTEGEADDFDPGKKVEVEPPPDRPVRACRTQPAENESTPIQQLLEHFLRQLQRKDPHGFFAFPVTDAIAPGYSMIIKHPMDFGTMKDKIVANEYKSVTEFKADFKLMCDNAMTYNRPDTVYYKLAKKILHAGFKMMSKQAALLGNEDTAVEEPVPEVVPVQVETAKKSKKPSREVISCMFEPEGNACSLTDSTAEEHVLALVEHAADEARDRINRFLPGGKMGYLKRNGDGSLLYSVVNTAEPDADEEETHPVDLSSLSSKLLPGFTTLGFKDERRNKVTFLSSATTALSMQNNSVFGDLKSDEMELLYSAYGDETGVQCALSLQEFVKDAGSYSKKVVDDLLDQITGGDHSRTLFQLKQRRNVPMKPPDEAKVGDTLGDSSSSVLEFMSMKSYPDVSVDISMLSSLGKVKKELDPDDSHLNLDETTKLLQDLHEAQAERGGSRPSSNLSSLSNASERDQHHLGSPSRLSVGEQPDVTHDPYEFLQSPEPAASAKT

A549 [23] = test: Induction of apoptosis in human A549 cells assessed as early apoptotic cells at 1.0 uM incubated for 48 hrs by annexin V-FITC/PI double staining based flow cytometric analysis (reference value: 1.76%); assay type: functional
A549 [24] = test: Induction of apoptosis in human A549 cells assessed as necrotic cells at 0.3 uM incubated for 48 hrs by annexin V-FITC/PI double staining based flow cytometric analysis (reference value: 0%); assay type: functional

Bromodomain-containing protein 3 (Homo sapiens), sequence (Q15059 2-726 limits assumed): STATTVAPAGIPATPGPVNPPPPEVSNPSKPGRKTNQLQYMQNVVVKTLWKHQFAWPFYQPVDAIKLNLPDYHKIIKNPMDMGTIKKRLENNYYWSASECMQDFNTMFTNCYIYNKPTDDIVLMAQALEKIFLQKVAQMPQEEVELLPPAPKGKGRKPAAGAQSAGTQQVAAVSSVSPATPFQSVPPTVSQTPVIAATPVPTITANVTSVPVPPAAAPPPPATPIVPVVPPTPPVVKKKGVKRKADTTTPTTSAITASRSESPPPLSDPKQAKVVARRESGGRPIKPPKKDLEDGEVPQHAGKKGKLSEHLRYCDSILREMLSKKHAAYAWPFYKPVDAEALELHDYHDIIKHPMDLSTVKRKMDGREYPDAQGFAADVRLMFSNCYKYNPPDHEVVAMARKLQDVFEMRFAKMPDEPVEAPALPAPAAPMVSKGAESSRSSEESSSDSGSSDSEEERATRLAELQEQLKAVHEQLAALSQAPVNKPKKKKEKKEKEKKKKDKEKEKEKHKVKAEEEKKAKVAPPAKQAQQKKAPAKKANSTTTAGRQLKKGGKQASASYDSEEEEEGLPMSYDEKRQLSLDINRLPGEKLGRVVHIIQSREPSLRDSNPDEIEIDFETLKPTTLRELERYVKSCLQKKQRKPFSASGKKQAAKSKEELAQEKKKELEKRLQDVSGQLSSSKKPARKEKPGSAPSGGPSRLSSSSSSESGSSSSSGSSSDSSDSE
Bromodomain-containing protein 2 (Homo sapiens), sequence (P25440 whole entry, looked up): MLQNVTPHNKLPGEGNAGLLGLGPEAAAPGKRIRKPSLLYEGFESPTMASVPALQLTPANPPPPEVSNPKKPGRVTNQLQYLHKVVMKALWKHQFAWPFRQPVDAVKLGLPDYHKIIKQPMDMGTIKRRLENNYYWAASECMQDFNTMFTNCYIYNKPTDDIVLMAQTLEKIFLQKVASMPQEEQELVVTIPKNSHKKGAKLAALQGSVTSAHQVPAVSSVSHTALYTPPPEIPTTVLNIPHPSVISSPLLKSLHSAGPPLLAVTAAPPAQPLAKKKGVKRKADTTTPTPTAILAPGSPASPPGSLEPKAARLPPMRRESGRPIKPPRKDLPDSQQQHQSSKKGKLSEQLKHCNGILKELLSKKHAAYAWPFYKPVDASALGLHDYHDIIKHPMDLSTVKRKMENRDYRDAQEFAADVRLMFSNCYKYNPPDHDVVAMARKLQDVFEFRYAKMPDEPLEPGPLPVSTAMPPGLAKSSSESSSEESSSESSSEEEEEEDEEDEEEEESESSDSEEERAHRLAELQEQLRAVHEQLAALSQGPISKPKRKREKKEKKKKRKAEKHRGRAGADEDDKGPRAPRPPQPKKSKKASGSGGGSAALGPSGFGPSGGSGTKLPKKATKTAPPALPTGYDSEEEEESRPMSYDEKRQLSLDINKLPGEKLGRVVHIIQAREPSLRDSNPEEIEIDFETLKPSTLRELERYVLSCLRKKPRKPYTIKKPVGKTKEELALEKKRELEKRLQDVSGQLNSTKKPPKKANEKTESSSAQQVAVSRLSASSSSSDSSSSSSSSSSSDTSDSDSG

COc1ccc(Cl)cc1S(=O)(=O)Nc1ccc2[nH]c(=O)c3ccccc3c2c1
Activity (A549 [1]): 8.25% | Activity (A549 [2]): 0% | Activity (A549 [3]): Dose-dependent effect | CL/F [4]: 303 mL/min/kg | Activity (A549 [5]): 76.42% | Activity [6]: > 70% | Activity [7]: > 70% | Vd [8]: 76.7 L/kg | IC50 (PANC-1): 6.7 µM | Vdss [9]: 97.34 L/kg | Activity [10]: > 70% | MRT last [11]: 7.52 h | IC50 (SGC-7901): 5.35 µM | MRT last [12]: 7.93 h | inhibition (A549 [13]): Dose-dependent effect | Activity [14]: > 70% | Activity (A549 [15]): 7.11% | Activity [16]: > 70% | Cmax [17]: 52.4 ng/mL | Activity (A549 [18]): 68.3% | Activity (A549 [19]): 81.66% | Cmax [20]: 96.9 ng/mL | Activity [21]: > 70% | Activity [22]: > 30% | Activity (A549 [23]): 47.8% | Activity (A549 [24]): 0.02%
